One test relates to Poliovirus 1. Put plainly: Compound was tested for antiviral activity (minimum inhibition concentration) in HeLa cells polio virus type 1. It counts as functional. Conditions: Enterovirus C.
A short description of test [1]: Coronary vasoactivity (molar potency ratio (MPR), the quotient of ED50 of adenosine by that of the test nucleoside)Dog to dog variations in MPR are about +/-10%. It counts as functional. The gist of the method:
(§1)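 Dogs anesthetized with morphine-thiamylal-fluothane. MPR is ED50 of adenosine divided by ED50 of test nucleoside. Dog-to-dog variation in MPR about ±10%.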

Test [2] deals with Vesicular stomatitis virus. Put plainly: Compound was tested for antiviral activity against vesicular stomatitis virus in primary rabbit kidney cells. It counts as functional.
The subject of test [3] is Mammalian orthoreovirus 1. Put plainly: Compound was tested for antiviral activity (minimum inhibition concentration) in Vero cells reovirus type 1. It counts as functional. The method, boiled down: (§2)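 Inhibition of virus-induced cytopathogenicity, scored as minimum inhibitory concentration (µg/mL) in the host cell monolayers listed: HSV-1 (KOS) and HSV-2 (G) in primary rabbit kidney cells; measles, reovirus type 1, parainfluenza type 3, Coxsackie B4 and Sindbis in Vero cells; Coxsackie and polio in HeLa cells. Minimum cytotoxic concentration taken as microscopically detectable alteration of normal cell morphology; highest concentration tested 400 µg/mL.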

Test [4] deals with L1210. Put plainly: Effect of compound on the incorporation of nucleic acid precursor into L1210 cells (cpm x 10e-3),precursors used along with compound were [14C]cytidine. The format is functional, Mus musculus. The method, boiled down:
(§3)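 L1210 suspension cultures in RPMI 1640 with 10% horse serum, at 37 °C, preincubated 90 min with or without test compound at 1 mM. 14C-precursor (cytidine, uridine, adenosine or thymidine) then added to 0.04 µCi/mL final and incubated a further 30 min. Cells pelleted and Schmidt-Thannhauser fractionation gave acid-soluble, RNA and DNA fractions, counted by scintillation. Duplicate flasks; results as cpm ×10^-3 and % of control.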

The next test deals with Sindbis virus. Put plainly: Compound was tested for antiviral activity (minimum inhibition concentration) in Vero cells sindbis virus. The format is functional. The method, boiled down: as §2
Test [5] relates to Coxsackievirus B4. Put plainly: Compound was tested for antiviral activity (minimum inhibition concentration) in Vero cells coxsackie virus type B4. It counts as functional. Conditions: Enterovirus B. The method, boiled down:
as §2

The subject of a further test is Measles morbillivirus. Put plainly: Compound was tested for antiviral activity against measles virus in vero cells. The format is functional. The gist of the method: as §2
Test [6] relates to L1210. Put plainly: Effect of compound on the incorporation of nucleic acid precursor into L1210 cells (cpm x 10e-3), precursors used along with compound were [14C]cytidine. The format is functional, Mus musculus. The method, boiled down:
as §3

Another test relates to Human respirovirus 3. Put plainly: Compound was tested for antiviral activity (minimum inhibition concentration) in Vero cells parainfluenza virus type 3. It counts as functional. The method, boiled down: as §2
Test [7] relates to Vesicular stomatitis virus. The test is described as follows: Compound was tested for antiviral activity (minimum inhibition concentration) in HeLa cells vesicular stomatitis virus (VSV). It counts as functional.
For test [8], the system named is L1210. The test is described as follows: Effect of compound on the incorporation of nucleic acid precursor into L1210 cells (cpm x 10e-3), precursors used along with compound were [14C]-Adenosine. It counts as functional, Mus musculus. The method, boiled down:
as §3

Test [9] has as its system L1210. Put plainly: Effect of compound on the incorporation of nucleic acid precursor into L1210 cells (cpm x 10e-3),precursors used along with compound were [14C]uridine. It counts as functional, Mus musculus. The method, boiled down:
as §3

The next test deals with Human alphaherpesvirus 2. Put plainly: Compound was tested for antiviral activity against herpes simplex virus-2(G) in primary rabbit kidney cells. The format is functional. The method, boiled down: as §2
In the next test the test system is Vaccinia virus. The test is described as follows: Compound was tested for antiviral activity against vaccinia virus in primary rabbit kidney cells. As to conditions: Orthopoxvirus vaccinia. The format is functional.
For test [10], the system named is Coxsackievirus B4. The test is described as follows: Compound was tested for antiviral activity (minimum inhibition concentration) in HeLa cells coxsackie virus type 4. The format is functional. As to conditions: Enterovirus B. The gist of the method:
as §2

For the next test, the system named is Human alphaherpesvirus 1. Put plainly: Compound was tested for antiviral activity against herpes simplex virus-1(KOS) in primary rabbit kidney cells. The format is functional. The method, boiled down:
as §2

A short description of test [11]: Coronary vasoactivity as molar potency ratio (MPR), the quotient of ED50 of adenosine by that of the test nucleoside. The format is functional. The gist of the method: as §1

Converted amounts (≈) assume the structure as drawn. “And” between values parts separate entries of the source, which are not always exact repeats. Equal values may be shown once.

In the case of `Nc1nccn2c([C@@H]3O[C@H](CO)[C@@H](O)[C@H]3O)nnc12`, the MIC was greater than 400 µg/mL with Poliovirus 1; 100 µg/mL (≈ 374 µM) in [2]; 200 µg/mL (≈ 748 µM) in test [3]; 300 µg/mL (≈ 1120 µM) against Sindbis virus; 200 µg/mL (≈ 748 µM) in the test with Coxsackievirus B4 [5]; 200 µg/mL (≈ 748 µM) against Measles morbillivirus. The MIC was 100 µg/mL (≈ 374 µM) against Human respirovirus 3; 150 µg/mL (≈ 561 µM) in test [7]; 200 µg/mL (≈ 748 µM) in the test on Human alphaherpesvirus 2; 100 µg/mL (≈ 374 µM) with Vaccinia virus; greater than 400 µg/mL with Coxsackievirus B4 [10]; greater than 400 µg/mL against Human alphaherpesvirus 1. Also, the MPR in test [1] amounted to 0.0015. For the same compound, the Total uptake in the test on L1210 [4] is 50.4; in the test with L1210 [6] it was 128.8 and 161.7. Moreover, the RNA fraction in the test on L1210 [8] is 24 and 19.8. For the same compound, the Fraction with L1210 [9] is given as 24.
For `Nc1ncnc2c1nnn2[C@@H]1O[C@H](CO)[C@@H](O)[C@H]1O`, the MPR in test [11] worked out at 0.042.
The same measure, in the same setting: the result for `Nc1nnnc2c1ncn2[C@@H]1O[C@H](CO)[C@@H](O)[C@H]1O` reads 0.15.
`Nc1ncnc2c1ccn2[C@@H]1O[C@H](CO)[C@@H](O)[C@H]1O`: in test [11], the MPR worked out at 0.071.
With `Nc1nccc2c1ncn2[C@@H]1O[C@H](CO)[C@@H](O)[C@H]1O`, the MIC is 40 µg/mL (≈ 150 µM) in the test on Poliovirus 1; 7 µg/mL (≈ 26.3 µM) in [2]; 4 µg/mL (≈ 15 µM) in test [3]; 40 µg/mL (≈ 150 µM) in the test with Sindbis virus; 4 µg/mL (≈ 15 µM) with Coxsackievirus B4 [5]; 40 µg/mL (≈ 150 µM) against Measles morbillivirus. The MIC amounted to 2 µg/mL (≈ 7.51 µM) with Human respirovirus 3; 10 µg/mL (≈ 37.6 µM) in [7]; 10 µg/mL (≈ 37.6 µM) with Human alphaherpesvirus 2; 7 µg/mL (≈ 26.3 µM) in the test with Vaccinia virus; 40 µg/mL (≈ 150 µM) against Coxsackievirus B4 [10]; 40 µg/mL (≈ 150 µM) against Human alphaherpesvirus 1.
With `Nc1ncnc2c([C@@H]3O[C@H](CO)[C@@H](O)[C@H]3O)[nH]nc12` [FORMYCIN], the MPR in test [11] came out at 0.043. The MIC against Poliovirus 1 was 10 µg/mL (≈ 37.4 µM); in test [2], 2 µg/mL (≈ 7.48 µM); in [3] it was no less than 40 µg/mL; with Sindbis virus it was no less than 40 µg/mL; against Coxsackievirus B4 [5], no less than 40 µg/mL; with Measles morbillivirus, no less than 40 µg/mL. The MIC against Human respirovirus 3 was no less than 40 µg/mL; in [7], 10 µg/mL (≈ 37.4 µM); against Human alphaherpesvirus 2, 4 µg/mL (≈ 15 µM); against Vaccinia virus it was 4 µg/mL (≈ 15 µM); against Coxsackievirus B4 [10], no less than 200 µg/mL; against Human alphaherpesvirus 1 it was 4 µg/mL (≈ 15 µM).
In the case of `NC(=O)c1ncn([C@@H]2O[C@H](CO)[C@@H](O)[C@H]2O)n1` [RIBAVIRIN], the MIC was determined as 10 µg/mL (≈ 40.9 µM) against Poliovirus 1; 20 µg/mL (≈ 81.9 µM) in [2]; 100 µg/mL (≈ 409 µM) in test [3]; 40 µg/mL (≈ 164 µM) with Sindbis virus; 200 µg/mL (≈ 819 µM) with Coxsackievirus B4 [5]; 20 µg/mL (≈ 81.9 µM) in the test with Measles morbillivirus. The MIC was 10 µg/mL (≈ 40.9 µM) in the test with Human respirovirus 3; 20 µg/mL (≈ 81.9 µM) in [7]; greater than 400 µg/mL against Human alphaherpesvirus 2; 20 µg/mL (≈ 81.9 µM) in the test with Vaccinia virus; 20 µg/mL (≈ 81.9 µM) with Coxsackievirus B4 [10]; greater than 400 µg/mL against Human alphaherpesvirus 1.

These data come from ChEMBL document CHEMBL1122693, “Biological activity and a modified synthesis of 8-amino-3-beta-D-ribofuranosyl-1,2,4-triazolo[4,3-a]pyrazine, an isomer of formycin” (1984).
